Experimental findings from ChEMBL document CHEMBL1126017, “Phenylalkyl isothiocyanate-cysteine conjugates as glutathione S-transferase stimulating agents” (J Med Chem, 1992) are described below.

Structures are written as SMILES.

For test [1], the system named is glutathione S-transferase (Mus musculus). Description: Induction of increased cytosolic glutathione S-transferase activity in large bowel mucosa of A/J mice treated with 3 doses of 0.10 mM compound (dissolved in 0.3 mL of cottonseed oil) for 2 days.
The test system is the same in test [2]. Description: Induction of increased cytosolic glutathione S-transferase activity in forestomach of A/J mice treated with 3 doses of 0.10 mM compound (dissolved in 0.3 mL of cottonseed oil) for 2 days. Conditions: Stomach.
Test [3] has the same test system. Description: Induction of increased cytosolic glutathione S-transferase activity in liver of A/J mice treated with 3 doses of 0.04 mM compound (dissolved in 0.3 mL of cottonseed oil) for 2 days.
Test [4] addresses T1, Glutathione S-transferase Mu 1 (Mus musculus) (UniProt P10649).
T1 sequence (whole entry): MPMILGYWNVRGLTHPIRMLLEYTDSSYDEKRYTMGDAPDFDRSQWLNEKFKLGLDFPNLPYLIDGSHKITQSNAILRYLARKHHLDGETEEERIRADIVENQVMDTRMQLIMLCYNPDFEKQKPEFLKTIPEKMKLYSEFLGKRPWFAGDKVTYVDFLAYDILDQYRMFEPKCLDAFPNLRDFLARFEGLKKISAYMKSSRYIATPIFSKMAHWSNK
Description: Ratio of glutathione S-transferase activity in tested (cottonseed oil alone + compound) to that of control (cottonseed oil alone). The test is classed as functional. In short, it runs like this: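 Ratio of cytosolic GST specific activity (CDNB substrate, 340 nm, 30 °C) in each tissue of gavaged female A/J mice to that of cottonseed oil-only controls (test/control).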

The subject of test [5] is glutathione S-transferase (Mus musculus). Nature of the test: Induction of increased cytosolic glutathione S-transferase activity in lung of A/J mice treated with 3 doses of 0.04 mM compound (dissolved in 0.3 mL of cottonseed oil) for 2 days.
Test [6] has the same test system. Description: Induction of increased cytosolic glutathione S-transferase activity in bladder of A/J mice treated with 3 doses of 0.04 mM compound (dissolved in 0.3 mL of cottonseed oil) for 2 days. Conditions: Urinary bladder.
Test [7] shares this test system. Nature of the test: Induction of increased cytosolic glutathione S-transferase activity in lung of A/J mice treated with 3 doses of 0.10 mM compound (dissolved in 0.3 mL of cottonseed oil) for 2 days.
For test [8] the test system is unchanged. Description: Induction of increased cytosolic glutathione S-transferase activity in small bowel mucosa of A/J mice treated with 3 doses of 0.10 mM compound (dissolved in 0.3 mL of cottonseed oil) for 2 days.
Test [9] has the same test system. Nature of the test: Induction of increased cytosolic glutathione S-transferase activity in forestomach of A/J mice treated with 3 doses of 0.04 mM compound (dissolved in 0.3 mL of cottonseed oil) for 2 days. Conditions: Stomach.
Test [10] has the same test system. Description: Induction of increased cytosolic glutathione S-transferase activity in small bowel mucosa of A/J mice treated with 3 doses of 0.04 mM compound (dissolved in 0.3 mL of cottonseed oil) for 2 days.
For test [11] the test system is unchanged. Nature of the test: Induction of increased cytosolic glutathione S-transferase activity in liver of A/J mice treated with 3 doses of 0.10 mM compound (dissolved in 0.3 mL of cottonseed oil) for 2 days.
Test [12] has the same test system. Nature of the test: Induction of increased cytosolic glutathione S-transferase activity in large bowel mucosa of A/J mice treated with 3 doses of 0.04 mM compound (dissolved in 0.3 mL of cottonseed oil) for 2 days.

As for `NC(CS/C(S)=N/CCCc1ccccc1)C(=O)O` (configuration not stated), the Activity (uM min-1 (mg of protein)-1) in [1] was 0.38; in test [2], 0.92; in [3] it was 1.2; in [5], 0.31; in [6] it was 6.16; in test [7], 0.29. The Activity (uM min-1 (mg of protein)-1) in test [8] was 0.69; in test [9] it was 0.86; in test [10] it was 0.49; in test [11], 1.35; in [12], 0.26. The Ratio in [4] was 1.11 [middle of 11 runs].
